A selection: hits, their analogues and other compounds. The true share with any hit is near 1.8%.
SIAE inh: human SIAE inhibitors, primary screen, biochemical, fluorescence polarization, FP-Rh probe, 1536-well HTS. Sialate O-acetylesterase (Homo sapiens), Q9HAT2. SIAE FP-Rh probe binding. inhibition, % at 9.66 µM. 370,000 compounds, 0.69% hits;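 active means inhibition above a cutoff: mean of compounds within the control limits plus 3 SD of those, cut at about 17% in these data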
Target sequence (Q9HAT2 whole entry, looked up): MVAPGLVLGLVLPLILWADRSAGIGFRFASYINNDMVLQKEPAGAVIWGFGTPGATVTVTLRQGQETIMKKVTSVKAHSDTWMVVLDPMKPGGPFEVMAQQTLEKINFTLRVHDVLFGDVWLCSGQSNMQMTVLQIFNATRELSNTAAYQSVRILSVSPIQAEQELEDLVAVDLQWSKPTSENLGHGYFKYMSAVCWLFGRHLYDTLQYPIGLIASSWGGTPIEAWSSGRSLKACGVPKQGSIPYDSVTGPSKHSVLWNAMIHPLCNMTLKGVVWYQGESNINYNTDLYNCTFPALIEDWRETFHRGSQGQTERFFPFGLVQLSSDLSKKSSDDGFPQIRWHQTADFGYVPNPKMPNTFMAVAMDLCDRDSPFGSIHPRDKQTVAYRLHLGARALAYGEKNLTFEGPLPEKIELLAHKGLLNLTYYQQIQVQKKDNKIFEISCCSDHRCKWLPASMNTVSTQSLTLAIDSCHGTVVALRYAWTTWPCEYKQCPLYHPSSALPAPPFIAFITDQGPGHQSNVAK
Tn6 DDE FP: inhibitors of Tn6 peptide binding to fibrin DD(E), primary screen, biochemical, fluorescence polarization, human fibrin, Tn6 probe; Fibrinogen beta chain (Homo sapiens), P02675; Fibrin DD(E) TRITC-Tn6 fluorescence polarization displacement; inhibition, % at 8.3 µM; 370,000 compounds, 0.21% hits; AID 720509, 2013;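 active means inhibition above a per-campaign cutoff: mean of compounds within control limits plus 3 SD, cut at about 15% in these data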
TCR-CD3 inh: inhibitors of human TCR-CD3 interaction, primary screen, biochemical, fluorescence, TAMRA-labeled TCR probe; 360,000 compounds, 0.37% hits; inhibition, % at 9.4 µM; T-cell receptor (TCR); AID 651800, 2012;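 further: recombinant mutant TCR 2C K166C tagged with TAMRA read by polarization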
HTRA1 inhibitor: HTRA1 serine protease inhibitors, primary screen, biochemical, fluorescence polarization, HTS. Q92743. recombinant HTRA1, FP-rhodamine activity-based probe. inhibition, % at 5.96 µM. 340,000 compounds, 0.5% hits. AID 504803, 2011; in the data active means inhibition above about 36%
Tn7 DDE FP: inhibitors of Tn7 peptide binding to fibrin DD(E), primary screen, biochemical, fluorescence polarization, human fibrin, Tn7 probe | Fibrinogen beta chain (Homo sapiens), P02675 | FP displacement of FITC-Tn7 peptide from fibrin DD(E); 0% = median of compound wells per plate | inhibition, % at 8.3 µM | 370,000 compounds, 0.13% hits;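 active means inhibition above the mean of compounds falling within the control limits plus 3 SD of them, cut at about 14% in these data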
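assay system = human clot-derived fibrin DD(E) complex | quantity = Fibrin-DD(E) at 2 µM final | timing = 10 min preincubation, 3 h with tracer, room temperature | signal = fluorescence polarization | measure = percent inhibition | benchmarks = high control wells with 10 µM unlabelled Aha-Tn7 peptide (full inhibition) | replicates = singlicate testing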
mABHD4 FP: ABHD4 inhibitors, primary screen, biochemical, fluorescence polarization, mouse. 370,000 compounds, 0.54% hits. inhibition, % at 8.92 µM. AID 720543, 2013. purified mABHD4, FP-Rh probe fluorescence polarization. (Lyso)-N-acylphosphatidylethanolamine lipase (Mus musculus), Q8VD66;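 active means inhibition exceeding the mean over every tested compound plus 3 SD, cut at about 30% in these data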
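System: mouse ABHD4 enzyme, wild type / Medium: HEPES pH 7.0, NaCl, Pluronic buffer / Reagent: FP-Rh activity-based fluorescent probe / Control set: S159A mutant high control, sample median low control / Detection: fluorescence polarization with parallel and perpendicular emission, 525/598 nm / Schedule: 45 min + 60 min at 25 °C / Compound dosing: 8.92 µM, single dose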
BSA TAMRA ctr: compounds interfering with TAMRA-BSA probe, counter-screen for TCR-CD3 interaction inhibitor project, biochemical, fluorescence, TAMRA-labeled BSA | shares compounds with TCR-CD3 inh | TAMRA-labeled BSA probe fluorescence counterscreen | inhibition, % at 9.4 µM | 1,200 compounds, 10% hits | AID 652035, 2013; in the data active means inhibition above about 23%
TCR-CD3 conf: TCR-CD3 interaction inhibitors, retest, confirmation, biochemical, fluorescence, TAMRA-labeled TCR probe; shares compounds with TCR-CD3 inh; 1,200 compounds, 48% hits; TAMRA-labeled TCR probe fluorescence binding assay; inhibition, % at 9.4 µM
DDE Tn7 confirm: inhibitors of Tn7 peptide binding to fibrin DD(E), confirmation, biochemical, fluorescence polarization, human fibrin, Tn7 probe; inhibition, % at 8.3 µM; FP displacement of TRITC-Tn7 peptide from DD(E); 0% set at plate's compound-well median; shares compounds with Tn7 DDE FP; 460 compounds, 5% hits; AID 720628, 2013;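 active means inhibition above the campaign cutoff, the mean of compounds within control limits plus 3 SD, cut at about 14% in these data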;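 further: displacers lower polarization since freed probe rises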
Tn7 DDE ctr: counter-screen for inhibitors of Tn7 peptide binding to fibrin DD(E); shares compounds with Tn7 DDE FP; inhibition, % at 8.3 µM; 460 compounds, 3% hits; TRITC-Tn7 probe displacement, fluorescence polarization;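 active means inhibition above the cutoff, the mean of compounds lying between the control bounds plus 3 SD of those compounds, cut at about 17% in these data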
Tn6 DDE ctr: counter-screen for inhibitors of Tn6 peptide binding to fibrin DD(E); AID 720621; TRITC-Tn6 fluorescence polarization displacement; 0% = median of compound wells, not DMSO; 680 compounds, 2% hits; shares compounds with Tn6 DDE FP; inhibition, % at 8.3 µM;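 active means inhibition above the mean of test compounds lying between the control limits plus 3 SD of those, cut at about 14% in these data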
Tn6 DDE conf: inhibitors of Tn6 peptide binding to fibrin DD(E), confirmation, biochemical, fluorescence polarization, human fibrin, Tn6 probe. FP displacement of TRITC-Tn6 peptide from DD(E); 0% = per-plate median of test wells. 680 compounds, 10% hits. AID 720631, 2013. shares compounds with Tn6 DDE FP. inhibition, % at 8.3 µM;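 active means inhibition above the mean of compounds lying within the control limits plus 3 SD, cut at about 16% in these data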
mABHD4 conf: ABHD4 inhibitors, retest, confirmation, biochemical, fluorescence polarization, mouse | AID 720658, 2013 | shares compounds with mABHD4 FP | purified mABHD4, FP-Rh probe fluorescence polarization | 1,800 compounds, 55% hits | inhibition, % at 8.92 µM;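 active means mean inhibition across replicates above the hit cutoff set in the primary screen, cut at about 30% in these data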
Hits are given with their value; n = inactive; x = no result shown; ! = a repeat was not active. Unless noted, no stated cut-off is given here; in the data, active means inhibition above about 19%; inactive means the rest.

SMILES	SIAE inh	Tn6 DDE FP	TCR-CD3 inh	HTRA1 inhibitor	Tn7 DDE FP	mABHD4 FP	BSA TAMRA ctr	TCR-CD3 conf	mABHD4 conf	others
Oc1ccccc1/C=N/c1c(-c2ccco2)nc2ccccn12	n	n	19.7	n	n	52.3	n	n	n
CCOc1ncccc1C(=O)Nc1cc(S(=O)(=O)N(CC)CC)ccc1N1CCOCC1	n	n	n	n	n	n	x	x	x
Cn1ccnc1C(O)c1ccccc1 (stereo not drawn)	n	n	n	n	n	n	x	x	x
CCOc1ccc(N(CC(=O)NC2CCCC2)C(=O)Cn2nnc(-c3ccc(C)o3)n2)cc1	n	n	n	n	n	n	x	x	x
NN1C(=O)/C(=C\c2ccco2)SC1=S	n	n	20.4	x	n	41.5	n	n	n
CC(=O)c1sc2nc(-c3ccco3)ccc2c1N	n	n	24.0	x	n	30.8	n	n	n
CCCNC(=O)NC(=O)CN1C(=O)NC(C)(c2ccc3ccccc3c2)C1=O (stereo not drawn)	n	n	n	n	n	n	x	x	x
COc1ccc2c(c1)C(=O)O[C@@H](c1ccccc1)C[C@@H](O)C(=O)CC2	n	n	n	x	n	n	x	x	x
Cc1ccc(S(=O)(=O)NCc2ccc(C(=O)NCCN(Cc3ccccc3)C(C)C)cc2)cc1	n	n	n	n	n	n	x	x	x
CCC(C)Sc1cccc(-c2nc3ccc(Cl)cn3c2NCc2ccccc2)c1 (stereo not drawn)	x	x	x	n	x	x	x	x	x
Nc1ccc2nc3c(=O)n(C4CCCCC4)c(=O)[nH]c3nc2c1	n	n	24.0	n	26.7	42.8	28.3	26.9	40.5	DDE Tn7 confirm=n;Tn7 DDE ctr=n
Cc1ccc(Nc2cc(C)nn2-c2nc(C)cc(C)n2)cc1	n	n	n	n	n	n	x	x	x
Nc1ccc(-c2c3ccc(=O)cc-3oc3cc(O)ccc23)cc1C(=O)O	n	n	37.9	n	n	30.2	49.2	33.6	39.7
Cc1ccc(Nc2nc(-c3ccc(S(=O)(=O)N4CCCC4)cc3)cs2)cc1C	x	x	x	n	x	x	x	x	x
O=C(O)c1cc(S(=O)(=O)NC(Cc2c[nH]c3ccccc23)C(=O)O)ccc1Cl (stereo not drawn)	n	n	n	n	n	n	x	x	x
O=C(O)c1cc(NC(=O)c2ccc(Cl)c([N+](=O)[O-])c2)cc(C(=O)O)c1	n	n	n	n	n	n	x	x	x
CN(CCC#N)c1ccc(/C=C(\C#N)c2ccccn2)cc1	n	30.6	80.9	n	n	89.0	n	n	n
Nc1ncnc2c1CN(Cc1ccccc1)CC2	n	64.5	76.5	n	n	72.0	n	n	n	Tn6 DDE ctr=n;Tn6 DDE conf=n
CC1=NN(c2cccc(C(=O)O)c2)C(=O)/C1=C\C=C\c1ccco1	n	n	19.1	n	n	40.4	n	n	56.9
CNC(=S)N/N=C/c1cc(Br)cc(Br)c1O	n	n	40.4	n	n	30.7	n	36.2	n
O=C1NC(=O)C2(N1)C(=O)c1cccc3cccc2c13 (stereo not drawn)	n	39.0	60.8	n	n	77.6	37.2	31.1	n
O=C(O)/C=C/C(=O)Nc1ccc(O)cc1	n	n	19.8	n	n	36.9	n	n	n
CCOC(=O)[C@]12CCCCC/C=C\1N(CCc1ccc(Cl)cc1)C(=O)[C@H]2CC(=O)N1CCN(C(=O)C2CC2)CC1	n	n	x	x	n	n	x	x	x
Cc1cc2cc(CNC(=O)c3ccc(S(=O)(=O)N4CCCC4)cc3)ccc2n1C	25.9	60.2	70.3	n	n	38.8	n	n	n	Tn6 DDE ctr=n;Tn6 DDE conf=n
O[C@@H]1CN(CC2CCCCC2)[C@@H](c2ccc(Cl)cc2)C[C@H]1n1cc(-c2ccc(F)cc2)nn1	n	n	n	n	n	n	x	x	x
SMILES	SIAE inh	Tn6 DDE FP	TCR-CD3 inh	HTRA1 inhibitor	Tn7 DDE FP	mABHD4 FP	BSA TAMRA ctr	TCR-CD3 conf	mABHD4 conf	others
O=C(CSCC(=O)Nc1ccccc1)N/N=C/c1c(O)ccc2ccccc12	n	n	n	n	n	n	x	x	x
O=c1[nH]c(SCc2ccc(OC(F)(F)F)cc2)nc2c1CCC2	n	n	n	x	n	n	x	x	x
C=CCNc1nc(NCCCN2CCCC2=O)c2sc(-c3ccccc3)cc2n1	n	n	n	x	n	n	x	x	x
O=C1/C(=C/c2ccco2)SC(=S)N1c1cccnc1	n	n	28.3	n	n	31.4	n	22.7	n
COCCCN1CCc2[nH]c(=S)[nH]c(=O)c2C1	n	n	n	n	n	n	x	x	x
CCC(C)Sc1cccc(-c2nc3cc(C)ccn3c2NC2CCCCC2)c1 (stereo not drawn)	n	n	24.6!	n	n	39.2	n	n	52.4
O=[N+]([O-])c1cc(Br)c(O)c(/C=N/Nc2nnnn2-c2cccc3ccccc23)c1	n	n	20.1	n	n	39.0	n	41.4	64.5
C=CCN1C(=O)[C@@H](CC(=O)NCCCOC)[C@]2(C(=O)OCC)CCCCC/C=C/12	n	n	x	x	n	n	x	x	x
Cc1cc2cc(CNC(=O)C(C)Oc3ccccc3)ccc2n1C (stereo not drawn)	n	36.5	44.9	n	n	33.7	n	n	n	Tn6 DDE ctr=n;Tn6 DDE conf=n
Cc1ccc(C(C(=O)NCC2CCCO2)N(Cc2ccccc2F)C(=O)Cn2nnc(-c3cccs3)n2)cc1 (stereo not drawn)	n	n	n	n	19.0	n	x	x	x	DDE Tn7 confirm=n;Tn7 DDE ctr=n

Assay outcomes (PubChem BioAssay)
